Screening data (PubChem BioAssay)
Glyco luc inh: blocks N-linked glycosylation in D54 reporter cells; D54 ERlucT glycosylation luciferase reporter, 24 h; percent of 100 nM tunicamycin response; reporter increase, % at 12.5 µM; 360,000 compounds, 0.23% hits; AID 588692;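 active means mean luciferase reporter signal, scaled so untreated is 0 and the glycosylation-blocking control 100, at or above a set limit in every replicate; inconclusive means mean reaches the limit but not every replicate does; inactive means mean below the limit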;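 further: luciferase carries N-glycosylation sites so blocking glycosylation raises the light; 0% = median of neutral control wells and 100% = median of 100 nM tunicamycin wells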
PfHsp90 set2: inhibits growth of yeast expressing Plasmodium falciparum Hsp90 | inhibition, % at 9.4 µM | S. cerevisiae expressing PfHsp90, BacTiter-Glo ATP, 48 h; yeast lacking PDR1 and PDR3 efflux regulators | 310,000 compounds, 0.32% hits;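 active means every replicate shows inhibition above about 80%, whatever the replicate mean, limit read from the data; inconclusive means mean inhibition reaches the set limit but some replicate falls short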;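 further: 0% = DMSO neutral controls and 100% = 20 µM radicicol positive controls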
HIV Env fusion: blocks HIV Env-driven cell-cell fusion. HeLa-JRFL Env/CEM21 cell fusion, luciferase. 360,000 compounds, 1.1% hits. inhibition, % at 12.3 µM;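 active means mean replicate inhibition score of at least 50 and every replicate individually at or above 50; inconclusive means only one of the two criteria met; inactive means mean below 50 and not all replicates reaching 50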;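 further: 0% = plate neutral controls and 100% = maraviroc near 300 nM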
Rtt109 Vps75: C. albicans Rtt109 histone acetyltransferase inhibition. AID 540336. inhibition, % at 34.9 µM. 330,000 compounds, 0.16% hits. purified Rtt109/Vps75, ThioGlo CoA-SH fluorescence, 4 h. Q5AAJ8;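 active means inhibition of at least 50% in every replicate; inconclusive means best replicate reaches 50% inhibition but some replicates fall short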
Target sequence (Q5AAJ8 whole entry, looked up): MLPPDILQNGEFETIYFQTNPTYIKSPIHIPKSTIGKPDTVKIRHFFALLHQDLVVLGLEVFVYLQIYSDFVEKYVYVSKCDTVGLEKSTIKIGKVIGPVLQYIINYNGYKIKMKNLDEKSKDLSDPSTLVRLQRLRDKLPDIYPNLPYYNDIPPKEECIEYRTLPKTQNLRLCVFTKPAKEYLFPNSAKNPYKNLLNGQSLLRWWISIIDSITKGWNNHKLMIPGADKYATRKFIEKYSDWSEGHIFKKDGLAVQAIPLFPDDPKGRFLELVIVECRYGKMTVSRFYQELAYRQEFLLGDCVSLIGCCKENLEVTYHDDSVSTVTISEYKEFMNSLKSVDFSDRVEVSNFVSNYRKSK
PAX8 reporter: inhibitors of PAX8 transcriptional activity in RMG-I cells | 360,000 compounds, 1.2% hits | RMG-I TPO-luciferase reporter, SteadyGlo, 24 h | AID 652154 | inhibition, % at 12.6 µM;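 active means mean replicate inhibition at least 60% with every replicate also reaching 60%; inconclusive means only one of the two criteria is met; inactive means mean below 60% and not all replicates reaching 60%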;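 further: luciferase light reporting Pax8 driven TPO promoter activity; plate controls were median of neutral control wells for no effect and mitoxantrone controls for full effect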
Arr AP2 block: inhibitors of human beta-arrestin and AP2 interaction; 340,000 compounds, 0.31% hits; FITC-arrestin peptide / GST-AP2 beads, flow cytometry; AP2 beta2 appendage carries R879A mutation; inhibition, % at 10 µM;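 active means inhibition above a set limit, near 3 SD of compounds lacking own fluorescence, cut at about 54% in these data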;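 further: plate controls were DMSO wells for no effect and 5 µM unlabelled arrestin peptide for full effect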
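System: GST-AP2 R879A glutathione beads; medium: PBS, Tween 20 0.05%, BSA 0.1%; reagent: fluorescein-tagged arrestin peptide at 50 nM final; schedule: pre-incubation 12 min, peptide binding 1 h, room temperature; detection: flow cytometry, FL1 (488/535 nm); read-out: inhibition as reduced fluorescein signal on beads, percent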
Active calls of the source: *; ! = not active in a repeat; [ ] = dose if it differs, or a comment. Shown are actives, neighbours in structure and some others; about 2.3% of the full set was active somewhere.

Screening COc1ccc(NC(=O)C(Cc2ccccc2)n2cccc2)cc1 (centres undefined) returned Glyco luc inh -1, PfHsp90 set2 18, HIV Env fusion 28, Rtt109 Vps75 3, PAX8 reporter 7 and Arr AP2 block 4.
`CC[C@]1(c2ccccc2OC)ON(c2ccccc2C(F)(F)F)C1=O` gave HIV Env fusion -10 and PAX8 reporter 84*.
Screening C[C@H](CO)N1C[C@H](C)[C@@H](CN(C)Cc2ccc(F)cc2)Oc2cc(C#CCN(C)C)ccc2S1(=O)=O returned HIV Env fusion -5[16.7 µM].
`C[C@@H]1CCCCO[C@H](CN(C)C(=O)Nc2ccc(C(F)(F)F)cc2)[C@H](C)CN([C@@H](C)CO)C(=O)c2cc(NC(=O)Nc3ccc(F)cc3)ccc2O1` gave HIV Env fusion 8[16.7 µM] and PAX8 reporter 27.
`Cc1ccc(S(=O)(=O)Nc2ccc3c(c2)CC(=O)N([C@H](C)CO)C[C@H](C)[C@@H](CN(C)C(=O)Nc2ccc(C(F)(F)F)cc2)O3)cc1` gave HIV Env fusion -11[16.7 µM] and PAX8 reporter 8.
Screening C[C@H]1CN([C@@H](C)CO)S(=O)(=O)c2ccc(/C=C/c3ccccc3)cc2O[C@@H]1CN(C)C(=O)Nc1cccc(F)c1 returned HIV Env fusion 2[16.7 µM] and PAX8 reporter 62*.
Screening C[C@H]1CNC(=O)c2c(C(=O)N(C)Cc3ccccc3)ncn21 returned HIV Env fusion 18 and PAX8 reporter -3.
`COc1ccc(S(=O)(=O)Nc2ccc3c(c2)CC(=O)N([C@H](C)CO)C[C@H](C)[C@H](CN(C)S(=O)(=O)c2ccccc2)O3)cc1` gave HIV Env fusion 84*[16.7 µM] and PAX8 reporter -13.
CC[C@@]12C(=O)N(c3cccc(Br)c3)C(=O)N1[C@H](c1ccc(Br)cc1)[C@@H]1C(=O)N(C(C)(C)C)C(=O)[C@@H]12 was read as Glyco luc inh -3, PfHsp90 set2 -4, HIV Env fusion -11, Rtt109 Vps75 8, PAX8 reporter -6 and Arr AP2 block 23.
For COc1ccc(NC(=O)Nc2ccc3c(c2)C(=O)N([C@H](C)CO)C[C@H](C)[C@@H](CN(C)C(=O)Nc2ccc(F)cc2)O3)cc1 the results were HIV Env fusion 6[16.7 µM] and PAX8 reporter -21.
Screening C[C@@H]1CN([C@@H](C)CO)C(=O)Cc2cc(N(C)C)ccc2O[C@@H]1CN(C)Cc1ccc(Cl)c(Cl)c1 returned HIV Env fusion 6[16.7 µM] and PAX8 reporter 47.
For CC1CCCN(C(=O)c2ccc(S(=O)(=O)N3CCC(c4nc5ccccc5s4)CC3)cc2)C1 (centres undefined) the results were Glyco luc inh -1, PfHsp90 set2 -20, HIV Env fusion 68*, Rtt109 Vps75 -1 and Arr AP2 block 4.
Screening CO[C@H]1CN(C)C(=O)c2ccc(NC(=O)C3CC3)cc2OC[C@H](C)N(Cc2cc(F)ccc2F)C[C@H]1C returned HIV Env fusion 30[16.7 µM].
Screening C[C@@H]1CN([C@@H](C)CO)C(=O)c2cccc(NS(=O)(=O)c3ccccc3)c2O[C@@H]1CN(C)C(=O)Nc1cccc2ccccc12 returned HIV Env fusion -4[16.7 µM] and PAX8 reporter 11.
Screening COc1ccc(-c2noc(CCCC(=O)O)n2)cc1 returned Glyco luc inh 1, PfHsp90 set2 -3, HIV Env fusion 84*, Rtt109 Vps75 -9 and Arr AP2 block 1.
`COc1ccc(CNC(=O)N(C)C[C@@H]2OCc3ccccc3-c3c(n(C)c4ccccc34)C(=O)N([C@H](C)CO)C[C@@H]2C)cc1` gave HIV Env fusion 85*[16.7 µM] and PAX8 reporter -19.
`O=C(COC(=O)c1cccc(Br)c1)NC1CCCCCCC1` gave Glyco luc inh 2, HIV Env fusion 58* and PAX8 reporter -12.
C[C@@H]1CN([C@H](C)CO)C(=O)c2cccc(NS(=O)(=O)c3cccs3)c2O[C@H]1CN(C)Cc1ccc(C(F)(F)F)cc1 was read as HIV Env fusion 28[16.7 µM] and PAX8 reporter 13.
Screening C[C@@]12C(=O)N(CC3CCCO3)CC(=O)N1[C@@H]1c3ccccc3OC[C@@H]1[C@@H]2c1ccccc1 (some centres undefined) returned Glyco luc inh 9, PfHsp90 set2 -61, Rtt109 Vps75 0, PAX8 reporter 13 and Arr AP2 block -17.
`c1ccc(COc2ccc(-c3cc4nc(NCCOc5ccccc5)ccn4n3)cc2)cc1` gave Glyco luc inh -3, HIV Env fusion 43* and PAX8 reporter -11.
`CC(C)c1ccc(-c2nc3ccccc3s2)cc1` gave Glyco luc inh -20, PfHsp90 set2 -9, HIV Env fusion 25, Rtt109 Vps75 13, PAX8 reporter 88* and Arr AP2 block -8.
`CC(=O)c1cnn(-c2ccc(Cl)cc2)c1C` gave Glyco luc inh 2, PfHsp90 set2 4, HIV Env fusion 13, Rtt109 Vps75 0, PAX8 reporter 14 and Arr AP2 block 17.
`O=C(NC1CCCC1)N1CCCCN2[C@@H](CO)[C@H](c3ccc(/C=C/c4ccccc4)cc3)[C@@H]2C1` gave PAX8 reporter 18.
For O=C(/C=C/c1ccccc1)Nc1cccc(C(=O)O)c1 the results were Glyco luc inh -10, PfHsp90 set2 31, HIV Env fusion 78*, Rtt109 Vps75 -8, PAX8 reporter 96* and Arr AP2 block 12.
O=C(CCCN1C(=O)/C(=C/c2cccs2)SC1=S)Nc1cccc(O)c1 was read as Glyco luc inh -1, PfHsp90 set2 -13, HIV Env fusion -17, Rtt109 Vps75 7, PAX8 reporter 67* and Arr AP2 block -3.
Screening COc1ccc(S(=O)(=O)N(C)C[C@H]2OCCCC[C@@H](C)Oc3ccc(NC(=O)CCCN(C)C)cc3C(=O)N([C@@H](C)CO)C[C@@H]2C)cc1 returned HIV Env fusion -2[16.7 µM] and PAX8 reporter -5.
Screening O=C(Nc1ccccc1C(=O)NC(Cc1ccccc1)C(=O)NC1CCCCC1)c1ccccc1 (centres undefined) returned Glyco luc inh 0, PfHsp90 set2 18, HIV Env fusion 66*, Rtt109 Vps75 2, PAX8 reporter -18 and Arr AP2 block -2.
COc1cc2c(c(OC)c1OC)-c1ccc(SC)c(=O)cc1C(NC(=O)c1ccccc1)CC2 (centres undefined) was read as Glyco luc inh 12, PfHsp90 set2 12, HIV Env fusion -235, Rtt109 Vps75 10, PAX8 reporter 67* and Arr AP2 block 50.
`COc1cccc(NC(=O)C[C@@H]2CC[C@@H]3[C@@H](COc4ccc(NC(=O)C5CCOCC5)cc4C(=O)N3C)O2)c1` gave HIV Env fusion -4[16.7 µM] and PAX8 reporter 10.
COc1ccc(CN(C)C[C@@H]2OCCCC[C@@H](C)Oc3ccc(NC(=O)Nc4ccc(C(F)(F)F)cc4)cc3C(=O)N([C@@H](C)CO)C[C@H]2C)cc1 was read as HIV Env fusion 58*[16.7 µM] and PAX8 reporter 98*.
Screening C[C@@H]1CN([C@H](C)CO)S(=O)(=O)c2ccc(C#Cc3cccc(F)c3)cc2O[C@H]1CN(C)C(=O)NC1CCCCC1 returned HIV Env fusion -7[16.7 µM] and PAX8 reporter 68*.
For O=C1C=CC(=O)N1N(c1ccccc1)c1ccccc1 the results were Glyco luc inh -2, PfHsp90 set2 96*, HIV Env fusion -19, Rtt109 Vps75 7, PAX8 reporter 2 and Arr AP2 block 16.
